The list is not random: actives were taken first. Their share in the collection is about 1.3%.
aDG glyco act – increases alpha dystroglycan glycosylation | Pro5-aDG cells, alpha-DG glycosylation AlphaScreen (IIH6); 0% Pro5, 100% B10-LARGE cell signal | activation, % at 10 µM | 360,000 compounds, 0.22% hits | AID 624168;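 active = activation of at least 8% versus controls, or a plate z-score of at least 8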;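 also: Pro5 are CHO cells carrying HIG-tagged alpha-DG that lacks glycosylation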
TPT1 inh – C. albicans TPT1 enzyme inhibition. AID 1962. recombinant caTPT1, FP RNA substrate dephosphorylation. inhibition, % at 5 µM. 300,000 compounds, 0.81% hits;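 active = inhibition above the mean of all tested compounds plus 3 SD, set per screening campaign, cut at about 24% in these data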;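 also: plate controls were DMSO alone for no effect and ferristatin control at 100 nM for full effect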
Xi reactivation – activators of X-chromosome reactivation in mouse fibroblasts. XiGFP mouse fibroblasts, % GFP-positive cells imaging, 3 d; cells co-treated with 5-aza-dC sensitizer; scaled so ellipticine positive control = 100%. 360,000 compounds, 0.055% hits. activation, % at 7.58 µM;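 active = mean normalized replicate activation at least 10% and every replicate at or above 10%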;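 also: 0% = median of on-plate neutral control wells and 100% = ellipticine 6 µM median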
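Material: XiGFP fibroblasts, SV40-immortalized. Buffer or medium: DMEM plus 5-aza-dC sensitizer. Compound: single concentration per compound, delivered by pin transfer. Times: 3 days compound exposure. Controls: ellipticine 6 µM.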
CSN deneddyl inh – inhibitors of human CSN-mediated cullin deneddylation. Q92905. Purified CSN, SCF-Nedd8-OG deneddylation, fluorescence polarization. inhibition, % at 12.5 µM. 360,000 compounds, 0.38% hits;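 active = pattern-corrected inhibition above about 35%, with an unprinted fluorescence ratio check between 0.5 and 1.5, limit read from the data, passing the limit was not always enough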;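 also: 0% = enzyme with substrate and 100% = substrate without enzyme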
Target sequence (Q92905 whole entry, looked up, one chain of several): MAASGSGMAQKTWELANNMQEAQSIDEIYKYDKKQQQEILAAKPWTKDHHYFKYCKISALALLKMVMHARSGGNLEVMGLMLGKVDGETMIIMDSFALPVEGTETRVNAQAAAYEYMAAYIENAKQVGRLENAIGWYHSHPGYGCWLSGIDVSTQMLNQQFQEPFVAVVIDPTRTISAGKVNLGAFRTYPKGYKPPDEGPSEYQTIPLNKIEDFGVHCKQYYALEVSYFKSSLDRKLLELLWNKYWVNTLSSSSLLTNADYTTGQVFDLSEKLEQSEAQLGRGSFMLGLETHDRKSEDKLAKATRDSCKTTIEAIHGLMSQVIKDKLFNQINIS
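test system = HEK293T-derived human Csn5 enzyme | amount = 0.24 nM Csn5 enzyme, final concentration | medium = Tris/NaCl/DTT buffer, pH 7.5 | schedule = 90 min reaction at room temperature | signal = FP | evaluation = inhibition of Csn5 cleavage, % | compound dosing = single dose of 12.5 µM compound with 0.25% DMSO | probe or stimulus = 10 nM SCFSkp2-Nedd8OG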
HNF4A DNA FP – change in binding of human HNF4 alpha to DNA; P41235; HNF4a-FITC DNA binding, fluorescence polarization, 1 h; activity change, % at 10 µM; 360,000 compounds, 0.3% hits; in the data active = activity change above about 30%, passing the limit was not always enough
Rpn11 inh – blocks the human proteasome subunit Rpn11 | 360,000 compounds, 0.59% hits | human 26S proteasome, Ub4-pepOG fluorescence polarization; 20S core pre-blocked with epoxomicin | inhibition, % at 20 µM;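 active = inhibition at 20 µM, scaled to each plate's controls, above about 33%, limit read from the data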
Target sequence (O00487 whole entry, looked up): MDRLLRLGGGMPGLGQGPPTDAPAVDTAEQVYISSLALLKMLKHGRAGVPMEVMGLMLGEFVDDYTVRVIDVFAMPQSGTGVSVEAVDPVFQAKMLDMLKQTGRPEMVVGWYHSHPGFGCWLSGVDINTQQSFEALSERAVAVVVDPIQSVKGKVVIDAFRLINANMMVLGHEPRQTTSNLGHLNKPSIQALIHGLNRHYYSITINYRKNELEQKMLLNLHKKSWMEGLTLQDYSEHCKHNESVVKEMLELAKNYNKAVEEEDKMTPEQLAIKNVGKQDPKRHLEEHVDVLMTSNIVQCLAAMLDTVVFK
Rpn11 inh conf – confirmation of human proteasome Rpn11 inhibitors; inhibition, % at 20 µM; AID 602318; 1,900 compounds, 29% hits; purified human 26S proteasome, Ub4-pepOG fluorescence polarization; proteasome pretreated with epoxomicin; shares compounds with Rpn11 inh
MMP-2 counter-1 – counter-screen for RPN11 inhibitors: inhibition of human MMP-2. shares compounds with Rpn11 inh. recombinant MMP-2, FRET peptide cleavage fluorescence. inhibition, % at 20 µM. 1,900 compounds, 4% hits;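 also: human MMP-2 activated beforehand with APMA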
Thrombin inh – thrombin (bovine) inhibition counter-screen | bovine thrombin cleavage of Ub4-pepOG, fluorescence polarization | shares compounds with Rpn11 inh | inhibition, % at 20 µM | 1,900 compounds, 13% hits;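 active = mean inhibition at least 40% at 20 µM, or signal 3 deviations below plate average, so some actives read negative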;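 also: plate controls were thrombin with DMSO for no effect and buffer wells lacking thrombin for full effect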
aDG conf – confirmation of alpha dystroglycan glycosylation activators | shares compounds with aDG glyco act | Pro5-aDG cells, alpha-DG glycosylation, IIH6 AlphaLISA; scaled to LARGE-overexpressing B10 cells as 100% | activation, % at 10 µM (by protocol) | 600 compounds, 17% hits;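 active = activation of at least 7% in one or more replicates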;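 also: cells exposed to compound for two days before detection; 0% = DMSO-treated Pro5 cells and 100% = DMSO-treated B10-LARGE cells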
CSN5 deneddyl – validation of inhibitors of human CSN-mediated cullin deneddylation. shares compounds with CSN deneddyl inh. Csn5 deneddylation of SCF-Nedd8OG, fluorescence polarization, 90 min. inhibition, % at 16.6 µM. 540 compounds, 62% hits; in the data active = inhibition above about 50%;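 also: 0% = DMSO with enzyme and 100% = no enzyme wells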
MMP-2 counter-2 – blocks human MMP-2 in a CSN deneddylation counter-screen | 540 compounds, 33% hits | shares compounds with CSN deneddyl inh | inhibition, % at 16.6 µM | recombinant MMP-2, FRET substrate fluorescence, 60 min;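 active = corrected plate-normalized z-score of 5 or more, or -5 or less, or inhibition of 15% or more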;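 also: plate controls were DMSO wells with enzyme for no effect and buffer wells lacking MMP-2 for full effect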
Thrombin cntr – thrombin (bovine) inhibition, counter-screen for CSN hits; shares compounds with CSN deneddyl inh; bovine thrombin cleavage of Ub4-pepOG, fluorescence polarization; inhibition, % at 16.6 µM; 540 compounds, 49% hits; AID 720656;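 active = inhibition at or above a set limit, with a fluorescence interference ratio between 0.5 and a set maximum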
HNF4a DNA conf – change in binding of human HNF4 alpha to DNA, retest | activity change, % at 12.5 µM | 210 compounds, 99% hits | HNF4A-FITC DNA binding, fluorescence polarization, 1 h | shares compounds with HNF4A DNA FP; call rule not given here
The depositor's hits bear a star; i = inactive; · = no result given. Rule as the data show it, unless noted: active = inhibition above about 40%; inactive = the rest.

SMILES	aDG glyco act	TPT1 inh	Xi reactivation	CSN deneddyl inh	HNF4A DNA FP	Rpn11 inh	Rpn11 inh conf	MMP-2 counter-1	Thrombin inh	others
Cc1nc2ccccc2c(=O)n1-c1cc([N+](=O)[O-])cc([N+](=O)[O-])c1	0.0	1.4	0.0	2.7	2.4	-1.9	·	·	·
O=c1[nH]c(O)c(N=Nc2ccc(S(=O)(=O)N3CCOCC3)cc2)c(=O)[nH]1	-0.3	-2.5	0.1	6.9	2.1	-4.9	·	·	·
CC(C)CCNC(=O)c1cc(C(=O)c2cc(Br)ccc2O)cn(CCC(C)C)c1=O	-0.2	3.6	0.0	4.9	7.0	45.4*	-10.0	-17.3	-9.2
O=C(N/N=C/c1c(O)n(C2CCCCC2)c(=S)[nH]c1=O)c1ccccc1O	0.0	6.5	0.0	3.5	-0.9	49.4*	52.9*	-22.3	13.1
COc1ccc(CCn2c(O)c(C=Nc3ccc(NC(C)=O)cc3)c(=O)[nH]c2=O)cc1OC	-0.1	7.2	0.3	37.6*	4.8	46.1*	16.2	i	0.7
CNC(=O)Oc1ccc2c(c1)C(=O)c1ccccc1CO2	-0.4	-1.8	·	-3.3	0.3	100.3*	-13.9	-47.0	-5.2
COc1ccc(N2C(=O)/C(=C/c3ccc(C)o3)C(=O)NC2=S)c(OC)c1	0.3	19.3	0.0	31.8	4.8	51.0*	9.4	33.3	40.3*
CC(C)NC(=O)N1C[C@@H]2C(c3ccc(Br)cc3)[C@H](C1)N2C (stereo not given in full)	·	·	0.1	·	·	·	·	·	·
CN1[C@@H]2c3cccc(=O)n3C[C@H]1[C@H](CO)[C@H]2C(=O)NCC1CC1	·	·	0.0	·	·	·	·	·	·
O=C(N/N=C/c1c(O)n(C2CCCCC2)c(=S)[nH]c1=O)c1ccccc1	-0.2	1.1	0.1	7.9	2.8	46.0*	49.5*	-1.7	-14.8
O=c1[nH]c(CN2CC=C(c3ccccc3)CC2)nc2cc(C(F)(F)F)ccc12	-0.1	19.5	·	13.8	22.5	47.0*	9.0	1.5	-8.0
CN(Cc1ccccc1)Cc1ccccc1OC(=O)N(C)C	58.0*	-0.1	·	-5.1	-0.9	-3.6	·	·	·	aDG conf=0.3
COC(=O)[C@H]1[C@H](CO)[C@H]2Cn3c(ccc(-c4cccnc4)c3=O)[C@@H]1N2S(=O)(=O)c1ccccc1F	·	·	0.0	·	·	·	·	·	·
Cc1cccc(N=Cc2c(O)n(-c3ccccc3C)c(=O)[nH]c2=O)c1	-0.2	2.6	·	-0.5	0.8	2.3	·	·	·
CCCCN1C(=O)/C(=C/C=C/c2ccco2)C(=O)NC1=S	0.4	·	0.1	89.0*	37.6*	145.8*	155.0*	46.6*	142.8*	CSN5 deneddyl=-60.0;MMP-2 counter-2=-5.0;Thrombin cntr=67.0*
O=C(N/N=C/c1c(O)n(CCc2ccccc2)c(=O)[nH]c1=O)c1ccccc1	0.0	15.4	0.2	10.4	16.7	44.7*	29.9	-33.9	-95.8
Cc1ccc(Sc2ccc(C=C3C(=O)N(C)C(=O)N(C)C3=O)o2)cc1	-0.2	5.9	0.0	-5.5	-0.2	4.6	·	·	·
CC(C)c1ccc(-n2c(O)c(/C=N/NC(=O)c3ccncc3)c(=O)[nH]c2=O)cc1	0.3	8.3	0.1	0.7	4.5	0.7	·	·	·
COc1ccccc1C(=O)Nc1ccc2c(c1)CC1(C(=O)N(C)C(=O)N(C)C1=O)C1CCCN21 (stereo not given)	-0.6	15.5	0.0	7.7	7.0	14.1	·	·	·
O=c1[nH]c(=S)[nH]c(O)c1N=Nc1ccc2c(c1)OCO2	-0.2	9.8	0.0	13.4	42.0*	46.5*	17.2	31.7	11.2	HNF4a DNA conf=45.7*
COC(=O)[C@@H]1[C@@H](CO)[C@@H]2Cn3c(ccc(-c4ccccc4)c3=O)[C@H]1N2C(=O)c1ccccc1F	·	·	0.3	·	·	·	·	·	·
O=c1c(C=NCc2cccs2)c(O)n(C2CCCCC2)c(=O)n1C1CCCCC1	0.0	2.0	·	-1.5	-5.7	-14.5	·	·	·
COc1ccc(-c2ccc([C@@H]3[C@H]4CN(C(=O)Cc5ccncc5)CCCCN4[C@H]3CO)cc2)cc1	·	·	-0.1	·	·	·	·	·	·
COC(=O)[C@H]1[C@H](CO)[C@H]2Cn3c(ccc(C4=CCCCC4)c3=O)[C@@H]1N2C(=O)NC(C)C	·	·	0.5	·	·	·	·	·	·
O=c1[nH]c(O)c(N=Nc2ccc3c(c2)OCCO3)c(=O)[nH]1	-0.5	1.3	0.0	-3.5	17.3	54.9*	35.2	-22.2	22.2
SMILES	aDG glyco act	TPT1 inh	Xi reactivation	CSN deneddyl inh	HNF4A DNA FP	Rpn11 inh	Rpn11 inh conf	MMP-2 counter-1	Thrombin inh	others
OC[C@@H]1Nc2ccc(C#Cc3cccnc3)cc2[C@@H]2NCC[C@H]12	·	·	0.0	·	·	·	·	·	·
O=c1c2ccccc2nc(/C=C/c2ccc(O)cc2)n1-c1ccccc1O	-0.2	6.2	1.1	3.4	3.0	38.7*	12.7	-16.8	7.4
CC(=O)c1cn(CCCOc2ccccc2)c2ccccc12	6.3*	-0.6	0.0	4.2	-4.3	-1.8	·	·	·	aDG conf=0.1
O=c1[nH]c(=S)n(-c2ccc(F)cc2)c(O)c1/C=N/N1CCOCC1	0.0	6.6	0.1	1.8	-1.8	2.7	·	·	·
Cc1ccc(N2C(=O)NC(=O)/C(=C/c3ccoc3)C2=O)cc1	-0.1	·	0.0	88.3*	-28.0	150.3*	144.3*	32.0	23.4
COc1ccc(N2C(=O)/C(=C/c3ccc(OC)c(OC)c3)C(=O)NC2=S)cc1	0.2	·	0.2	-3.2	-32.4	52.6*	2.0	8.4	6.6
CC(C)c1ccc(-n2c(O)c(/C=N/NC(=O)c3ccccc3O)c(=O)[nH]c2=S)cc1	-0.2	9.2	-0.1	5.2	9.2	48.4*	53.1*	36.2	0.3

Screening results: PubChem, several laboratories
